Source: PMC9350903 (ACS chemical neuroscience, 2021)
Where “and” joins values, the source holds several entries; their conditions need not be identical. Equal values may be shown once. Blank lines part the entries; values can stand above or below the compound they belong to.

Key:
CSF-1R [1] = target: T1, CSF-1R (Rattus norvegicus, UniProt Q00495); assay: [^3H]CPPC autoradiography in intrastriatal LPS rat brain tissues; type: binding; details: for inhibition of [^3H]CPPC binding: 10 μM competitor
T1 sequence (Q00495 20-978): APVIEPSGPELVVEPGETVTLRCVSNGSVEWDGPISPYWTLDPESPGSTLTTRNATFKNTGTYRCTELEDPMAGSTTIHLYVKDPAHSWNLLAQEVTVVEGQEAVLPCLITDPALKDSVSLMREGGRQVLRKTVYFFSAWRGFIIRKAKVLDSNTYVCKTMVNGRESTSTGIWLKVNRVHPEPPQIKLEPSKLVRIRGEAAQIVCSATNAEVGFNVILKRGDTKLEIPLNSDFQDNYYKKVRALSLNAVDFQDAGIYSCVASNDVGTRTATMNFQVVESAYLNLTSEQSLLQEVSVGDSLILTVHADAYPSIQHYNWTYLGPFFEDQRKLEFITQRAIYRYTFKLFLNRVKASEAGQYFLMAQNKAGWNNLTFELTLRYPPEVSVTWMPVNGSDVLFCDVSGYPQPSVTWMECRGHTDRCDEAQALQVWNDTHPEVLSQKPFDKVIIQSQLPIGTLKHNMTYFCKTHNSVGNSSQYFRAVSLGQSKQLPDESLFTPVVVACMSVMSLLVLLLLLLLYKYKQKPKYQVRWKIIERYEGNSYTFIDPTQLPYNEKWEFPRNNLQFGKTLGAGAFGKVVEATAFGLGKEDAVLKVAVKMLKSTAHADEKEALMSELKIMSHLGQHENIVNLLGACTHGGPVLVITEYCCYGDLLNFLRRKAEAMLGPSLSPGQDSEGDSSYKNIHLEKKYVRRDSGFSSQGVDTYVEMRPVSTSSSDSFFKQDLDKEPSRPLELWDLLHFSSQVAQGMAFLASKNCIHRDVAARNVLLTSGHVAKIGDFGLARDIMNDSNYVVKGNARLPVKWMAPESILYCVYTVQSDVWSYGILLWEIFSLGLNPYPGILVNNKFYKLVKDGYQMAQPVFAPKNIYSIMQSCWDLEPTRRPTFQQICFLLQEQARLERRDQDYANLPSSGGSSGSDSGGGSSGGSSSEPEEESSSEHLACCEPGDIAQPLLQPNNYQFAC

CSF-1R [2] = target: T2, CSF-1R (Mus musculus, UniProt P09581); assay: [^3H]CPPC autoradiography in i.p. LPS mouse spleen tissues; type: binding
T2 sequence (P09581 20-977): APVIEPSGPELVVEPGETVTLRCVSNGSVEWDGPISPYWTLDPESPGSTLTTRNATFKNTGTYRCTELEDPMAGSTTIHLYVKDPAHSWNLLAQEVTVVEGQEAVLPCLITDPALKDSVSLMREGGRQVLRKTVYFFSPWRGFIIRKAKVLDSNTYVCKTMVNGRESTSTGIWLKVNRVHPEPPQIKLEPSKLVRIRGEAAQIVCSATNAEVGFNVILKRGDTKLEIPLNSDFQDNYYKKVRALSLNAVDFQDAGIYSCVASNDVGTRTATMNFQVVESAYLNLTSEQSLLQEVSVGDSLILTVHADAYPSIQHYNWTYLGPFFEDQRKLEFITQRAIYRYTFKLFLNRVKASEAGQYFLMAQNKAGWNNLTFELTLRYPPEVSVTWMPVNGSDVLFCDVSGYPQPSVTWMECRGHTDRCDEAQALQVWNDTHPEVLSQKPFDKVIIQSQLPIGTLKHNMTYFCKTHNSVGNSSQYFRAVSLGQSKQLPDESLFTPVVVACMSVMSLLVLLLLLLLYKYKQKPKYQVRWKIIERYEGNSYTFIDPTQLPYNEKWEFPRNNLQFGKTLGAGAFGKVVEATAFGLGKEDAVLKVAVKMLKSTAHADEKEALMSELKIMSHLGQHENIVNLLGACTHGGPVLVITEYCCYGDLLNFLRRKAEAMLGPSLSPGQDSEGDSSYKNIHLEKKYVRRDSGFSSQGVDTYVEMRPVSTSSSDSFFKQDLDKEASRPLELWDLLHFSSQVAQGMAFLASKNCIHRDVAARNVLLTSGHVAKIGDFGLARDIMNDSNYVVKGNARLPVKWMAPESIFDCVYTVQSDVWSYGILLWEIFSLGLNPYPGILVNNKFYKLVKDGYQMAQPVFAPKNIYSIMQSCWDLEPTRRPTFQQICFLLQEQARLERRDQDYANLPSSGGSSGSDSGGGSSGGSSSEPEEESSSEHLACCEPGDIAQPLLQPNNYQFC

403 known kinases = assay: scanMAX KINOMEscan profile; type: binding; details: 10 μM unlabeled CPPC; number of kinases hit of number tested
In short: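 Outsourced scanMAX KINOMEscan competition-binding profile of 403 kinases. Unlabeled test compound was tested at 10 μM, and kinases with off-target binding were identified.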

[3] = target: T3, serotonin 5-HT3A receptor (Homo sapiens, UniProt P46098); assay: Eurofins DiscoverX SAFETYscan CNS safety panel
T3 sequence (P46098 24-478): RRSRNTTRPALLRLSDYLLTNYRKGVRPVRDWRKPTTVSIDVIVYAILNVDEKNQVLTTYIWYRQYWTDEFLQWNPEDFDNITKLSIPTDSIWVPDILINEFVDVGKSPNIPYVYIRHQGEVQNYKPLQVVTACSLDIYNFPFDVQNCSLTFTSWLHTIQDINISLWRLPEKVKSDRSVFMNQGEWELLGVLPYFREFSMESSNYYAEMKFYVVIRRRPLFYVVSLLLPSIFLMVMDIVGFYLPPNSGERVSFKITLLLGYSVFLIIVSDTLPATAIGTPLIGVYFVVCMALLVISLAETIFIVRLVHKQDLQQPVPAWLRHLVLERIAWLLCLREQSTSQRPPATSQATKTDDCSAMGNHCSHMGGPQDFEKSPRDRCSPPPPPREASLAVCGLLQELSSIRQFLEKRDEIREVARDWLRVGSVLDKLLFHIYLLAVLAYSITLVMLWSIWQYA

[4] = target: α4β2 nicotinic acetylcholine receptor (Homo sapiens, UniProt P17787+P43681); assay: Eurofins DiscoverX SAFETYscan CNS safety panel
[5] = target: NAV 1.5 sodium-gated channel (Homo sapiens, UniProt Q14524); assay: Eurofins DiscoverX SAFETYscan CNS safety panel
insulin receptor = insulin receptor (Homo sapiens, UniProt P06213); assay: Eurofins DiscoverX SAFETYscan CNS safety panel
[6] = target: Tyrosine protein kinase LCK (Homo sapiens, UniProt P06239); assay: Eurofins DiscoverX SAFETYscan CNS safety panel
[7] = target: vascular endothelial growth factor receptor 2 (Homo sapiens, UniProt P35968); assay: Eurofins DiscoverX SAFETYscan CNS safety panel
CSF-1R [8] = details: [^11C]CPPC autoradiography in AD tissues; cited from earlier work
Kit = details: cited from earlier work
Axl = details: cited from earlier work
TrkA = details: cited from earlier work
Flt-3 = details: cited from earlier work
IRKβ = details: cited from earlier work
c-kit = details: cited from earlier work
[9] = oral administration; non-human primates; cited from earlier work
CSF-1R [10] = details: cited from earlier work
CSF-1R [11] = target: T2, CSF-1R; assay: [^3H]CPPC autoradiography in GBM mouse model brain tissue; type: binding; details: mouse GBM brain sections; 18 nM [^3H]CPPC; defined using unlabeled 10 μM CPPC
In short: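 Male-unspecified mice received a unilateral intrastriatal injection of 2.5e6 […] cells. Tumour-bearing mice were selected by MRI on day 10 and killed 9 days later. Brains were fresh-frozen and cut at 10 μm. Sections were incubated with tritiated test compound in 100% FBS for 2 h at room temperature. Non-specific binding used 10 μM unlabeled compound. Sections were washed in 0.5% BSA at 4 °C, then water at 4 °C, exposed to a phosphor screen for 5 days and analysed by ROI.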

CSF-1R [12] = assay: No-Wash Assay with [^3H]CPPC in LPS-treated spleen and LPS injected brains; type: binding; details: LPS-treated spleen, 7-day and 30-day post LPS injected brains
[13] = Storage stability of [^3H]CPPC; type: physicochemical; details: stored at −20 °C in ethanol; over the first 6 months
In short: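 Tritiated test compound (80 Ci/mmol; 1 mCi/mL stock) was stored in ethanol at −20 °C. Decomposition was measured at 2, 4 and 6 months.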

TSPO [14] = target: TSPO (Rattus norvegicus, UniProt P16257); assay: [^3H]PBR28 autoradiography in intrastriatal LPS rat brain tissues; type: binding
TSPO [15] = target: T4, TSPO (Mus musculus, UniProt P50637); assay: [^3H]PBR28 autoradiography in GBM mouse model brain tissue; type: binding
In short: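 Mice received an intrastriatal injection of 2.5e6 […] cells and were killed 19 days later. Fresh-frozen brain sections were incubated with 3 nM tritiated TSPO radioligand (total binding) and read by phosphor-screen autoradiography. Adjacent sections were immunostained for IBA-1. Tumour was located by anti-luciferase staining.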

TSPO [16] = target: T4, TSPO; assay: [^3H]PBR28 autoradiography in i.p. LPS mouse spleen tissues; type: binding
In short: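 C57bl/6 male mice, 10 weeks old, received LPS 1 mg/kg i.p. in saline for 3 or 4 consecutive days and were killed on day 5 or 6. Spleens were slow-frozen on dry ice and sectioned. Sections were incubated with ascending concentrations of tritiated TSPO radioligand in 100% FBS for 2 h at room temperature, then washed. […] Bmax and Kd came from non-linear regression of phosphor-screen ROI data.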

TSPO [17] = assay: No-Wash Assay with [^3H]PBR28 in LPS-treated spleen and LPS injected brains; type: binding; details: LPS-treated spleen, 7-day and 30-day post LPS injected brains
[18] = ipsilateral hemisphere of 30-day LPS rat brain, [^3H]CPPC 3 nM
[19] = [^3H]CPPC saturation in i.p. LPS mouse spleen
[20] = 7-day post-LPS injection rat brain, [^3H]CPPC 3.5 nM, mean ± sd
[21] = rats sacrificed 30-days post-surgery
[22] = [^3H]PBR28 saturation in i.p. LPS mouse spleen

Sequence of vascular endothelial growth factor receptor 2 (P35968 20-1356): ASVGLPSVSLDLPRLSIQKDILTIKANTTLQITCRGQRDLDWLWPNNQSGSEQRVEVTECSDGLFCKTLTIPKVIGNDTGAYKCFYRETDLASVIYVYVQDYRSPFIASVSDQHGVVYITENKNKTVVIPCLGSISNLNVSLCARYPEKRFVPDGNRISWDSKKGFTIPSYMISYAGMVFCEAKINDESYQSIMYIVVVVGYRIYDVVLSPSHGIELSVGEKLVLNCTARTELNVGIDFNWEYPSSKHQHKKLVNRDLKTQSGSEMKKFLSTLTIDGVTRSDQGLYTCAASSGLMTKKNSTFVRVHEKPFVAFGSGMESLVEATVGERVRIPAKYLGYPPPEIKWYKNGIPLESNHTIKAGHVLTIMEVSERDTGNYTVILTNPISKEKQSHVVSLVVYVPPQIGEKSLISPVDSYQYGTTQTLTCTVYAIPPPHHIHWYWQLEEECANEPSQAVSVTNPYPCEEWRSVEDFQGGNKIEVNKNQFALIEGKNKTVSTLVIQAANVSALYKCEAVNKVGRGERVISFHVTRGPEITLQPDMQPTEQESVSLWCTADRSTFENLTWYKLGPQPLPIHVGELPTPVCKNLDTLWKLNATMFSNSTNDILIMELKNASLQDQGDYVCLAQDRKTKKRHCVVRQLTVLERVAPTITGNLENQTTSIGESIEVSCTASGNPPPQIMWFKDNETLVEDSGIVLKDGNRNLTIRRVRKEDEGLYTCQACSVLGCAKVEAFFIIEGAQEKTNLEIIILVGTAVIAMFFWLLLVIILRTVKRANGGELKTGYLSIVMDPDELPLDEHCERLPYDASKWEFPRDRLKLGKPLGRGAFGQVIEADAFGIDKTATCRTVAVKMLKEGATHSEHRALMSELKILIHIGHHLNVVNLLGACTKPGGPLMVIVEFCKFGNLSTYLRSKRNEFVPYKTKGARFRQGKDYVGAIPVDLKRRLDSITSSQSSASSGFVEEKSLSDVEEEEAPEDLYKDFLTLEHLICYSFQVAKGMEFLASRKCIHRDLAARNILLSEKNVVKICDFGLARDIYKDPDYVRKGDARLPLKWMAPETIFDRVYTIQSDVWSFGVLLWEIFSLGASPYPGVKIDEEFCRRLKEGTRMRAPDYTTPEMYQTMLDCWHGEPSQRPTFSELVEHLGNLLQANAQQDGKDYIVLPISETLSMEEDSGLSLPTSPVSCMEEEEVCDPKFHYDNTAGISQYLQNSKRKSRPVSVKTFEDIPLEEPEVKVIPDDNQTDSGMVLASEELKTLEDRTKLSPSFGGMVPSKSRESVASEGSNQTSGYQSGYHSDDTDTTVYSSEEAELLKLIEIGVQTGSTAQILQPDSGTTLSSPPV
Sequence of Tyrosine protein kinase LCK (P06239 whole entry): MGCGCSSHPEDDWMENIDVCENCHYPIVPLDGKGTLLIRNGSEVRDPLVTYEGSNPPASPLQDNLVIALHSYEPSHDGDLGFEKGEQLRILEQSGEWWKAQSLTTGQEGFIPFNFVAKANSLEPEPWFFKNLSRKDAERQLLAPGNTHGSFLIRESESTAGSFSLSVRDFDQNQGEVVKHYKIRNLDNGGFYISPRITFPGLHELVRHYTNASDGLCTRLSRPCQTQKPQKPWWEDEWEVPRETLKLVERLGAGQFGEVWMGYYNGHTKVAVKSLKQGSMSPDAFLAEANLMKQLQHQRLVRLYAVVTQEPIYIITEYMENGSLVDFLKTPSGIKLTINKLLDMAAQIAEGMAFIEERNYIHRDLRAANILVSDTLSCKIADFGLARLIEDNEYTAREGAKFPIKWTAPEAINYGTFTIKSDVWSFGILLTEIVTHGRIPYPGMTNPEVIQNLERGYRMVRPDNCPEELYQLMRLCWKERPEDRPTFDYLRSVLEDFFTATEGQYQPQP
Sequence of α4β2 nicotinic acetylcholine receptor (P43681 29-627 limits assumed): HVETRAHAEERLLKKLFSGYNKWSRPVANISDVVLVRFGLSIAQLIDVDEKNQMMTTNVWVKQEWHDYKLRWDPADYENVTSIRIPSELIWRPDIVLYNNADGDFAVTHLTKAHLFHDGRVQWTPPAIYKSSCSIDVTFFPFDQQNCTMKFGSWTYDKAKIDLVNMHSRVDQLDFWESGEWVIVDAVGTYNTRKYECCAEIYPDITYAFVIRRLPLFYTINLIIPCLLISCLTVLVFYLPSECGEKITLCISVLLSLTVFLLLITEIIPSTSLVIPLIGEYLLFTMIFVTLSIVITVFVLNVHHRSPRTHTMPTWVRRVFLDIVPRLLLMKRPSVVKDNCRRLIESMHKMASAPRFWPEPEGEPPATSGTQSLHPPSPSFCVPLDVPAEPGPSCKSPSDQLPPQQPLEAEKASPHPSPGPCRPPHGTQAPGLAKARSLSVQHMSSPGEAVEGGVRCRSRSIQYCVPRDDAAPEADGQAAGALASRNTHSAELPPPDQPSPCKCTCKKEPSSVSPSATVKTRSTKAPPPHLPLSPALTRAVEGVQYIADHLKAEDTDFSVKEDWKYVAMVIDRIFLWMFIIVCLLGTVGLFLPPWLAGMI
Sequence of α4β2 nicotinic acetylcholine receptor (P17787 26-502): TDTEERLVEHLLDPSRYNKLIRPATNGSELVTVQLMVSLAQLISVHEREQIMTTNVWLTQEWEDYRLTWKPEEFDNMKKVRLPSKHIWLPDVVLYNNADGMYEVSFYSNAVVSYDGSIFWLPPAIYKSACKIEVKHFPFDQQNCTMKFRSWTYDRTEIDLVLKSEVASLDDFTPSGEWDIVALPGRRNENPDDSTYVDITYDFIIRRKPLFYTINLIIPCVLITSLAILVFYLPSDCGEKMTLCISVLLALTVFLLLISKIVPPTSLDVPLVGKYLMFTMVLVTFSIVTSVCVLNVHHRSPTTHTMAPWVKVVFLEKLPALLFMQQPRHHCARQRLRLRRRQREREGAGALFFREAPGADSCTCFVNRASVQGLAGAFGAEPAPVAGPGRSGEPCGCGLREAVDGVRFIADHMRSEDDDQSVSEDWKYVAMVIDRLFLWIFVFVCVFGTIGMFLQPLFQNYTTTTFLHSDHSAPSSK
Sequence of NAV 1.5 sodium-gated channel (Q14524 whole entry): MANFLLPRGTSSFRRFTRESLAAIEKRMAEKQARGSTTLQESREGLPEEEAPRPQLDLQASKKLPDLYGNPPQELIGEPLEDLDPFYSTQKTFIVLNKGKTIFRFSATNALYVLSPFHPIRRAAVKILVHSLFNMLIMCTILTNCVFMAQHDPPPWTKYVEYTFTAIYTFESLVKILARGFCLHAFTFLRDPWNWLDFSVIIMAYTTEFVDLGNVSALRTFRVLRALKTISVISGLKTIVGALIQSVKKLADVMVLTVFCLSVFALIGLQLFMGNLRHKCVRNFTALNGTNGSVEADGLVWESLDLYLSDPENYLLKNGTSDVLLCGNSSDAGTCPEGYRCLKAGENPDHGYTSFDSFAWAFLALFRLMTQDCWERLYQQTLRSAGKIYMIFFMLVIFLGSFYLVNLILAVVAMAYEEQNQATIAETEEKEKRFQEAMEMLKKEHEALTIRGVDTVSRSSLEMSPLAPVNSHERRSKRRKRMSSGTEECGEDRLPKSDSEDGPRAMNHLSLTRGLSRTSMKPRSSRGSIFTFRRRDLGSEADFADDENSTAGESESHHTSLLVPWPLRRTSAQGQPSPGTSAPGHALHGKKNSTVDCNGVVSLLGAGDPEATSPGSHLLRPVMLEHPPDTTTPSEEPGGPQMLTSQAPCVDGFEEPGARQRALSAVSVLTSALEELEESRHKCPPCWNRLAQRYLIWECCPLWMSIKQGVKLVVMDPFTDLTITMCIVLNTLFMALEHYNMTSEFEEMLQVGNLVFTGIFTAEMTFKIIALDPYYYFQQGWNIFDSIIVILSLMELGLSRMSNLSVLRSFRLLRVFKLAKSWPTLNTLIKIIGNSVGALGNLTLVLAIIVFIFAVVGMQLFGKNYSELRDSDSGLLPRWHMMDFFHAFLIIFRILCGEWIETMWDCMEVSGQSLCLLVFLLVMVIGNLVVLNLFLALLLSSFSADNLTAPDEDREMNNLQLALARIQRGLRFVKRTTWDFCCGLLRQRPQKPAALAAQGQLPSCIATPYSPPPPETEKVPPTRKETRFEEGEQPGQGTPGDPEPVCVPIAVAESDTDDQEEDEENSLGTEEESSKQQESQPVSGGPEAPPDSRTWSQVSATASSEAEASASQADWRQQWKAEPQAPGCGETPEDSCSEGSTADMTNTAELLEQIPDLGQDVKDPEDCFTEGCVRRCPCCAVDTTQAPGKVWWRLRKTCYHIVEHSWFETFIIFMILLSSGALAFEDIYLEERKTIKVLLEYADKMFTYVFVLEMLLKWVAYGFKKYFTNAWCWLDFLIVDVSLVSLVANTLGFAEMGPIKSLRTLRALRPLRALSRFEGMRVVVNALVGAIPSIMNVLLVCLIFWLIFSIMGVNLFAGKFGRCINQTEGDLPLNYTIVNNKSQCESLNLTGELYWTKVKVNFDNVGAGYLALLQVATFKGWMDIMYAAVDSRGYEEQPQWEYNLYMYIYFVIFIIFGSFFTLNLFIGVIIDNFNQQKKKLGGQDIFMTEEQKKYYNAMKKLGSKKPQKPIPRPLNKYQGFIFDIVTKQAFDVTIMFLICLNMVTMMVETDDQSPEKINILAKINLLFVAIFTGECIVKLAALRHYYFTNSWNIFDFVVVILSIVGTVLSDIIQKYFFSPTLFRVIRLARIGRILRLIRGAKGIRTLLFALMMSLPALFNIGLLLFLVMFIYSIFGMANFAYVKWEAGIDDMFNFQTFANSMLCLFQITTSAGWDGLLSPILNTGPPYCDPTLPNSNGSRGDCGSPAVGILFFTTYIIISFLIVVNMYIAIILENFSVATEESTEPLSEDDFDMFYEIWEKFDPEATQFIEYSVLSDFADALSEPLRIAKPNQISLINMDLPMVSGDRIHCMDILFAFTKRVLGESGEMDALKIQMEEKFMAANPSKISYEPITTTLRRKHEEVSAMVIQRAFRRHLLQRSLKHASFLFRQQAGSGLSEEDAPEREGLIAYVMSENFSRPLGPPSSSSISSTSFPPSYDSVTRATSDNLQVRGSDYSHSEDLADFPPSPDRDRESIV

SMILES: CN1CCN(c2ccc(NC(=O)c3ccc(C#N)o3)c(N3CCCCC3)c2)CC1 [CPPC, 5-cyano-N-(4-(4-methylpiperazin-1-yl)-2-(piperidin-1-yl)phenyl)furan-2-carboxamide]
displacement of [^3H]CPPC binding (CSF-1R [1]; 10 μM unlabeled CPPC, LPS rodent brain tissue): up to 50% | % inhibition of [^3H]CPPC binding (signal-to-noise) (CSF-1R [1]; 7-day post-LPS rat brain, 10 μM unlabeled CPPC, [^3H]CPPC 3.5 nM): 49.9 ± 2.9% | inhibition of [^3H]CPPC binding (CSF-1R [1]; [18]): 60% | IC50 (CSF-1R [2]): 9.4 nM | hillslope (nH) (CSF-1R [2]; CPPC concentration curve vs [^3H]CPPC in i.p. LPS spleen): 0.46 | inhibition of [^3H]CPPC binding (CSF-1R [2]; i.p. LPS mouse spleen (n = 6), 10 μM competitor, [^3H]CPPC 3 nM): 85% and > 80% | kinase targets with off-target binding (403 known kinases): 204 of 403 | IC50 [3]: 5860 nM | IC50 [4]: 4880 nM | IC50 [5]: 6510 nM | IC50 (insulin receptor): 70 nM | IC50 [6]: 22 nM | IC50 [7]: 74 nM | ratio of total baseline binding to the inhibited condition (CSF-1R [8]): 1.7–2.7 | concentration of off-target binding (Kit): less than 0.1 μM | concentration of off-target binding (Axl): less than 0.1 μM | concentration of off-target binding (TrkA): less than 0.1 μM | concentration of off-target binding (Flt-3): less than 0.1 μM | concentration of off-target binding (IRKβ): less than 0.1 μM

SMILES: FC(F)(F)c1ccc(CNc2ccc(Cc3c[nH]c4ncc(Cl)cc34)cn2)cn1 [PLX3397, 5-((5-chloro-1H-pyrrolo[2,3-b]pyridin-3-yl)methyl)-N-((6-(trifluoromethyl)pyridin-3-yl)methyl)pyridin-2-amine]
inhibition of [^3H]CPPC binding (CSF-1R [1]; [18]): 15% | affinity for c-kit (c-kit): 20 nM | presence in cerebrospinal fluid [9]: observed in cerebrospinal fluid, albeit at low concentrations | affinity for CSF-1R (CSF-1R [10]): 10 nM

SMILES: CN1CCN(c2ccc(NC(=O)c3ccc(C#N)o3)c(N3CCCCC3)c2)CC1 [[^3H]CPPC, [^3H] 5-cyano-N-(4-(4-methylpiperazin-1-yl)-2-(piperidin-1-yl)phenyl)furan-2-carboxamide]
Kd (CSF-1R [2]; [19]): 4.3 nM

[^3H]CPPC binding, contralateral hemisphere (CSF-1R [1]; [20]): 17.9 ± 1.1 nCi/mg | [^3H]CPPC binding, ipsilateral hemisphere (CSF-1R [1]; [20]): 18.9 ± 1.7 nCi/mg | saturability of [^3H]CPPC binding (CSF-1R [1]; 30-day LPS rat brain sections, radioligand concentration up to 40 nM): failed to saturate | total binding of [^3H]CPPC (CSF-1R [1]; [18]): 15 nCi/mg | specific signal of [^3H]CPPC (CSF-1R [11]): ~ 60% | Bmax (CSF-1R [2]; [19]): 1339 fmol/mg tissue | baseline radioligand binding of [^3H]CPPC (CSF-1R [2]; i.p. LPS mouse spleen, [^3H]CPPC 3 nM): 100 nCi/mg | specific binding under No-Wash Assay conditions (CSF-1R [12]): lack of specific binding | rate of decomposition [13]: less than 3%
SMILES: [3H]C([3H])([3H])N1CCN(c2ccc(NC(=O)c3ccc(C#N)o3)c(N3CCCCC3)c2)CC1 [[^3H]CPPC, [^3H] 5-cyano-N-(4-(4-methylpiperazin-1-yl)-2-(piperidin-1-yl)phenyl)furan-2-carboxamide]

SMILES: COc1ccccc1CN(C(C)=O)c1cnccc1Oc1ccccc1 [[^3H]PBR28]
Bmax (TSPO [14]; [^3H]PBR28 saturation, ipsilateral hemisphere of 30-day LPS rat brain): 620.7 fmol/mg | [^3H]PBR28 specific binding, contralateral hemisphere (TSPO [14]; rats sacrificed 7-days post-surgery): 29.0 ± 3.1 nCi/mg | [^3H]PBR28 specific binding, ipsilateral hemisphere (TSPO [14]; rats sacrificed 7-days post-surgery, mean ± sd): 83.5 ± 48.9 nCi/mg | [^3H]PBR28 specific binding, contralateral hemisphere (TSPO [14]; [21]): 14.0 ± 2.36 nCi/mg | [^3H]PBR28 specific binding, ipsilateral hemisphere (TSPO [14]; [21]): 36.2 ± 4.07 nCi/mg | [^3H]PBR28 binding density (TSPO [15]; areas of decreased immunostaining for inflammatory cells): 620 MDC/mm^2 | relative target density ([^3H]PBR28 specific signal) (TSPO [15]; region of the tumor and immediately proximal areas): 250500 MDC/mm^2 | Bmax (TSPO [16]; [22]): 14771 fmol/mg tissue | Kd (TSPO [16]; [22]): 2.4 nM | specific binding (TSPO [16]; defined using unlabeled 10 μM FEPPA, i.p. LPS mouse spleen): 99 ± 0.03% | specific binding under No-Wash Assay conditions (TSPO [17]): > 60%
